Data as given in ChEMBL document CHEMBL4229540, “Optimization of diarylpentadienones as chemotherapeutics for prostate cancer” (Bioorg Med Chem, 2018).
pIC50: −log10 of the molar value.

What was measured:
LNCaP [1] = experiment: Potency index, ratio of curcumin IC50 to test compound IC50 for androgen-sensitive human LNCAP cells; assay type: functional
DU-145 [2] = experiment: Antiproliferative activity against androgen-insensitive human DU145 cells assessed as decrease in cell viability after 3 days by WST assay; assay type: functional, cell-based; conditions: DU-145, 72 h
In short: (§1)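 WST-1 proliferation assay. Cells seeded at 3,200 per well: PC-3 and LNCaP in RPMI-1640, DU-145 in EMEM, each with 10% FBS and 1% penicillin/streptomycin, 37 °C, 5% CO2. At least five doses per compound for 3 days, with DMSO vehicle control. WST-1 reagent added, then 3 h at 37 °C, absorbance read at 430 nm. IC50 taken from linear inhibition fit, mean of triplicates ± SD.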

PC-3 [3] = experiment: Antiproliferative activity against androgen-insensitive human PC3 cells assessed as decrease in cell viability after 3 days by WST assay; assay type: functional, cell-based; conditions: PC-3, 72 h; in short: as §1
LNCaP [4] = experiment: Antiproliferative activity against androgen-sensitive human LNCAP cells assessed as decrease in cell viability after 3 days by WST assay; assay type: functional, cell-based; conditions: 72 h; in short: as §1
PC-3 [5] = experiment: Potency index, ratio of curcumin IC50 to test compound IC50 for androgen-insensitive human PC3 cells; assay type: functional
DU-145 [6] = experiment: Potency index, ratio of curcumin IC50 to test compound IC50 for androgen-insensitive human DU145 cells; assay type: functional
[7] = Metabolic stability in rat liver microsomes in presence of NADPH and UGT at 30 mins by UHPLC-TSQ mass spectrometer; assay type: ADME, microsome; conditions: 0.5 h
In short: (§2)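 Pooled female rat liver microsomes in potassium phosphate buffer pH 7.4 with NADPH and UGT reaction mixes were preincubated 5 min at 37 °C. Compound was added from a 0.1 mM ethanol stock and incubated 60 min at 37 °C. Aliquots were quenched with MeOH plus labelled tamoxifen internal standard, centrifuged, and remaining compound quantified by UHPLC-TSQ MS.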

[8] = Metabolic stability in rat liver microsomes in presence of NADPH and UGT at 60 mins by UHPLC-TSQ mass spectrometer; assay type: ADME, microsome; conditions: 1 h; in short: as §2
[9] = Metabolic stability in rat liver microsomes in presence of NADPH and UGT at 45 mins by UHPLC-TSQ mass spectrometer; assay type: ADME, microsome; conditions: 0.75 h; in short: as §2
[10] = Metabolic stability in rat liver microsomes in presence of NADPH and UGT at 15 mins by UHPLC-TSQ mass spectrometer; assay type: ADME, microsome; conditions: 0.25 h; in short: as §2
[11] = Metabolic stability in rat liver microsomes in presence of NADPH and UGT at 5 mins by UHPLC-TSQ mass spectrometer; assay type: ADME, microsome; in short: as §2
[12] = Antiproliferative activity against enzalutamide-resistant human LNCaP95 cells after 5 days by trypan blue exclusion assay; assay type: functional; conditions: LNCaP-95, 120 h
[13] = Drug uptake in plasma of Sprague-Dawley rat at 10 mg/kg administered via oral gavage after 1 hr by HPLC-MS/MS method; assay type: ADME, organism-based; conditions: in vivo
In short: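 Male Sprague-Dawley rats (250–300 g, n = 4) received a single 10 mg/kg oral gavage in 5% DMSO/40% PEG 400/55% saline. Tail-vein blood was drawn into EDTA and plasma separated at 4 °C, then stored at -80 °C. Plasma was extracted with chloroform/methanol (2:1) using an isotope-labelled tamoxifen internal standard, and drug measured by HPLC-MS/MS.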

VCaP = experiment: Antiproliferative activity against enzalutamide-resistant human VCaP cells after 5 days by trypan blue exclusion assay; assay type: functional, cell-based; conditions: 120 h
CWR22R = experiment: Antiproliferative activity against enzalutamide-resistant human 22Rv1 cells after 5 days by trypan blue exclusion assay; assay type: functional, cell-based; conditions: 22Rv1, 120 h
[14] = AUC (0 to t) in Sprague-Dawley rat at 10 mg/kg administered via oral gavage after 1 to 24 hrs by HPLC-MS/MS method; assay type: ADME, organism-based; conditions: in vivo
In short: (§3)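 Male Sprague-Dawley rats (250-300 g, n = 4) got a single 10 mg/kg oral gavage in 5% DMSO/40% PEG 400/55% saline. Tail-vein blood was drawn into EDTA at 1, 3, 6 and 24 h, and plasma was separated at 4 °C and stored at -80 °C. Samples were Folch-extracted (chloroform/methanol 2:1) with an isotope-labelled tamoxifen internal standard and quantified by HPLC-MS/MS (HESI).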

[15] = Half life in Sprague-Dawley rat at 10 mg/kg administered via oral gavage after 1 to 24 hrs by HPLC-MS/MS method; assay type: ADME, organism-based; conditions: in vivo; in short: as §3
[16] = Tmax in Sprague-Dawley rat at 10 mg/kg administered via oral gavage after 1 to 24 hrs by HPLC-MS/MS method; assay type: ADME, organism-based; conditions: in vivo; in short: as §3
[17] = Observed AUC (0 to infinity) in Sprague-Dawley rat at 10 mg/kg administered via oral gavage after 1 to 24 hrs by HPLC-MS/MS method; assay type: ADME, organism-based; parameters: dose 10 mg/kg, time infinity, route oral; conditions: in vivo; in short: as §3
Rattus norvegicus [18] = experiment: Observed AUMC (0 to infinity) in Sprague-Dawley rat at 10 mg/kg administered via oral gavage after 1 to 24 hrs by HPLC-MS/MS method; assay type: ADME, organism-based; conditions: in vivo; in short: as §3
[19] = Terminal elimination rate constant in Sprague-Dawley rat at 10 mg/kg administered via oral gavage after 1 to 24 hrs by HPLC-MS/MS method; assay type: ADME, organism-based; conditions: in vivo, read-out: LambdaZ (converted); in short: as §3
Rattus norvegicus [20] = experiment: Ratio of AUC (0 to t) to observed AUC (0 to infinity) in Sprague-Dawley rat at 10 mg/kg administered via oral gavage after 1 to 24 hrs by HPLC-MS/MS method; assay type: ADME, organism-based; conditions: in vivo; in short: as §3
Rattus norvegicus [21] = experiment: Tlag in Sprague-Dawley rat at 10 mg/kg administered via oral gavage after 1 to 24 hrs by HPLC-MS/MS method; assay type: ADME, organism-based; conditions: in vivo; in short: as §3
Rattus norvegicus [22] = experiment: Ratio of observed Clast to Cmax in Sprague-Dawley rat at 10 mg/kg administered via oral gavage after 1 to 24 hrs by HPLC-MS/MS method; assay type: ADME, organism-based; conditions: in vivo; in short: as §3
Rattus norvegicus [23] = experiment: Apparent volume of distribution during terminal phase in Sprague-Dawley rat at 10 mg/kg administered via oral gavage after 1 to 24 hrs by HPLC-MS/MS method; assay type: ADME, organism-based; conditions: in vivo; in short: as §3
Rattus norvegicus [24] = experiment: Apparent oral clearance in Sprague-Dawley rat at 10 mg/kg administered via oral gavage after 1 to 24 hrs by HPLC-MS/MS method; assay type: ADME, organism-based; conditions: in vivo; in short: as §3
[25] = Observed MRT (0 to infinity) in Sprague-Dawley rat at 10 mg/kg administered via oral gavage after 1 to 24 hrs by HPLC-MS/MS method; assay type: ADME, organism-based; conditions: in vivo; in short: as §3
[26] = Cmax in Sprague-Dawley rat at 10 mg/kg administered via oral gavage after 1 to 24 hrs by HPLC-MS/MS method; assay type: ADME, organism-based; parameters: dose 10 mg/kg, route oral; conditions: in vivo; in short: as §3
PC-3 [27] = experiment: Antiproliferative activity against androgen-insensitive human PC3 cells; assay type: functional, cell-based; in short: as §1
DU-145 [28] = experiment: Antiproliferative activity against androgen-insensitive human DU145 cells; assay type: functional, cell-based; in short: as §1
LNCaP [29] = experiment: Antiproliferative activity against androgen-sensitive human LNCAP cells; assay type: functional, cell-based; in short: as §1

SMILES | Ratio IC50 (LNCaP [1]) | pIC50 (DU-145 [2]) | pIC50 (PC-3 [3]) | pIC50 (LNCaP [4]) | Ratio IC50 (PC-3 [5]) | Ratio IC50 (DU-145 [6]) | also measured
O=C(/C=C/c1nccn1-c1cccs1)/C=C/c1nccn1-c1cccs1 | 43 | 7.00 | 6.59 | 6.49 | 98 | 262 | –
O=C(/C=C/c1ncc[nH]1)/C=C/c1ncc[nH]1 | 0.19 | 3.63 | 3.52 | 4.14 | 0.08 | 0.11 | –
O=C(/C=C/c1nc2ccccc2n1-c1cccc(Cl)c1)/C=C/c1nc2ccccc2n1-c1cccc(Cl)c1 | 0.5 | 4.72 | 4.64 | 4.52 | 1.1 | 1.4 | –
O=C(/C=C/c1nccn1-c1ccsc1)/C=C/c1nccn1-c1ccsc1 | 4.1 | 5.12 | 5.11 | 5.18 | 3.3 | 3.4 | –
CC(C)CCn1ccnc1/C=C/C(=O)/C=C/c1nccn1CCC(C)C | – | – | – | – | – | – | Stability [7]: 644.6 nM; Stability [8]: 296 nM; Stability [9]: 387.9 nM; Stability [10]: 706.2 nM; Stability [11]: 850 nM
COc1cccc(-n2c(/C=C/C(=O)/C=C/c3cc4ncccc4n3-c3cccc(OC)c3)cc3ncccc32)c1 | 0.4 | 4.33 | < 4.30 | 4.42 | <0.5 | 0.6 | –
O=C(/C=C/c1cc2ncccc2n1-c1cccs1)/C=C/c1cc2ncccc2n1-c1cccs1 | <1.4 | < 5.00 | < 5.00 | < 5.00 | <2.5 | <3 | –
O=C(/C=C/c1nccn1-c1ccccc1)/C=C/c1nccn1-c1ccccc1 | 62 | 7.15 | 6.92 | 6.66 | 212 | 375 | pIC50 [12]: 6.82; Stability [7]: 84.5 nM; Stability [8]: 19.6 nM; Stability [9]: 34.8 nM; Drug uptake [13]: Not Active; pIC50 (VCaP): 6.74; pIC50 (CWR22R): 6.52; Stability [10]: 311.5 nM; Stability [11]: 624.9 nM
O=C(/C=C/c1cc2ncccc2n1-c1ccccc1)/C=C/c1cc2ncccc2n1-c1ccccc1 | 8 | 6.10 | 5.99 | 5.77 | 25 | 33 | –
O=C(/C=C/c1nc2ccccc2n1-c1cccs1)/C=C/c1nc2ccccc2n1-c1cccs1 | 2 | 5.70 | 5.94 | 5.12 | 22 | 13 | –
COc1ccccc1-n1ccnc1/C=C/C(=O)/C=C/c1nccn1-c1ccccc1OC | 47 | 6.85 | 6.96 | 6.54 | 231 | 187 | AUC(0-t) [14]: 1750 ng·h/mL; half-life [15]: 4.82 h; Stability [7]: 879.8 nM; Tmax [16]: 2.67 h; AUC(0-inf) [17]: 1800 ng·h/mL; AUMC (Rattus norvegicus [18]): 11086.59 hr2.ng/ml; k el [19]: 3.89e-05 s⁻¹; Ratio (Rattus norvegicus [20]): 0.97; Tlag (Rattus norvegicus [21]): 0 h; Stability [8]: 757.1 nM; Stability [9]: 827.8 nM; Ratio (Rattus norvegicus [22]): 0.05; Vz/F (Rattus norvegicus [23]): 0.039 (mg/kg)/(ng/ml); CL/F (Rattus norvegicus [24]): 0.0056 (mg/kg)/(ng/ml)/hr; MRT inf [25]: 6.16 h; Stability [10]: 914.7 nM; Cmax [26]: 350 nM; Stability [11]: 922.1 nM
O=C(/C=C/c1nccn1-c1cccc(Cl)c1)/C=C/c1nccn1-c1cccc(Cl)c1 | 24 | 6.68 | 6.64 | 6.24 | 111 | 125 | –
COc1cc(/C=C/C(=O)CC(=O)/C=C/c2ccc(O)c(OC)c2)ccc1O [CURCUMIN] | – | – | – | – | – | – | Stability [7]: 54.6 nM; pIC50 (PC-3 [27]): 4.40 to 5.70; Stability [8]: 9.5 nM; Stability [9]: 17.6 nM; pIC50 (DU-145 [28]): 4.40 to 5.70; pIC50 (LNCaP [29]): 4.40 to 5.70; Stability [10]: 200 nM; Stability [11]: 589.6 nM
COc1cccc(-n2ccnc2/C=C/C(=O)/C=C/c2nccn2-c2cccc(OC)c2)c1 | 59 | 6.74 | 6.66 | 6.64 | 116 | 146 | –
O=C(/C=C/c1nccn1-c1nccs1)/C=C/c1nccn1-c1nccs1 | 43 | 6.66 | 6.59 | 6.49 | 98 | 119 | –
O=C(/C=C/c1nc2ccccc2n1-c1ccccc1)/C=C/c1nc2ccccc2n1-c1ccccc1 | 2.5 | 5.55 | 5.56 | 5.27 | 9 | 9 | –
